Experimental data from paper PMC3603146 (Nature structural & molecular biology, 2012).
Positions count from the first letter of the chain named. Names and notes keep the numbering of the source. Square brackets hold non-standard residues; d marks the D form. Peptide text beside a SMILES is read from it. Lys(Me3) = C[N+](C)(C)CCCC[C@H](N)C(=O)O

Columns and labels:
PHF1 Tudor (WT) = PHF1 Tudor (WT) (Homo sapiens, UniProt O43189); test: NMR 1H,15N HSQC titration of wild type PHF1 Tudor with histone peptides; assay type: binding; settings: for NMR chemical shift / resonance perturbations in PHF1 Tudor: titration of unlabeled peptide into 15N-labeled wild type Tudor
PHF1 Tudor W41A = PHF1 Tudor W41A (Homo sapiens, UniProt O43189, W41A); test: NMR 1H,15N HSQC titration of PHF1 Tudor W41A mutant; assay type: binding; settings: structure of the protein remained intact
Outline: (§1)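 Uniformly 15N-labeled mutant PHF1 Tudor (residues 14–87) was GST-purified from E. coli BL21(DE3) pLysS grown in 15NH4Cl M9 (0.5 mM IPTG), tag-cleaved and size-exclusion purified. 1H,15N HSQC spectra were recorded at 600 MHz (cryoprobe) with increasing concentrations of 12-mer histone tail peptides. Kd came from nonlinear least-squares fitting of normalized chemical shift changes versus peptide and protein concentration.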

PHF1 Tudor Y47A = PHF1 Tudor Y47A (Homo sapiens, UniProt O43189, Y47A); test: NMR 1H,15N HSQC titration of PHF1 Tudor Y47A mutant; assay type: binding; settings: structure of the protein remained intact
Outline: as §1

GST-fusion PHF1 Tudor = test: Pull-down of GST-fusion PHF1 Tudor with biotinylated histone peptides; assay type: binding, human; settings: biotinylated peptides (H3K4, H3K9, unmodified H3: residues 1–21; H3K27, H3K36: residues 21–44), 50 mM Tris pH 7.5, 150 mM NaCl, 0.05% Nonidet P-40; anti-GST western
Outline: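 GST-tagged human PHF1 Tudor (residues 14–87) expressed in E. coli BL21(DE3) pLysS with 0.5 mM IPTG induction, purified on glutathione beads, eluted with 0.05 M reduced glutathione, then size exclusion. The protein was incubated with C-terminally biotinylated peptides (me1/me2/me3 forms) plus streptavidin beads. Beads were washed five times in binding buffer, and bound protein was detected with HRP-conjugated anti-GST monoclonal.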

XRCC1 = XRCC1 accumulation at single stranded breaks upon PARP1 inhibitor treatment; assay type: cell-based; settings: low doses of radiation
[1] = system: poly (ADP-ribose) PAR polymer; test: Poly; assay type: cell-based; settings: Western analysis
[2] = system: Oct4, Nanog, HoxA4 and HoxA11 promoters, mouse ES cells; test: ChIP of H3K27me3 in mouse ES cells expressing Flag-PHF1; assay type: cell-based; settings: stably expressing Flag-PHF1 vs empty vector; H3K27me3 to total H3; two experiments
Outline: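 Mouse ES cells (ww6), grown on fibroblasts or with recombinant LIF, transduced with virus carrying pRTF vector (empty or Flag-PHF1); Flag-PHF1 clones selected. ChIP on 500 μg cross-linked chromatin with anti-H3 or anti-H3K27me3; qPCR with primers near the transcription start site. H3K27me3 expressed as ratio to total H3 to correct for nucleosome density; two separate ChIP experiments.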

HEK293T cells = assay type: cell-based; settings: HA-tagged PHF1, 48 hours after transfection, compared with empty vector
Outline: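 HEK293T cells were grown in DMEM with 10% FBS and penicillin/streptomycin. They were transiently transfected using polyethylenimine with full-length human PHF1 (C-terminal HA tag, pIRES2-EGFP; wild type, W41A or Y47A) or empty plasmid as negative control. Whole-cell lysates were collected 48 h post-transfection for Western blot with rabbit antibodies to HA, histone H3, H3K27me3 and H3K36me3.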

[3] = system: MYT1 promoter, HEK293T cells; test: ChIP at the MYT1 promoter in HEK293T cells; assay type: cell-based; settings: upon overexpression of PHF1; normalized to H3
Outline: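 HEK293T cells were transiently transfected with empty vector, wild-type HA-PHF1 or W41A/Y47A mutants, then fixed 48 h later (1×10^7 cells, 1% formaldehyde, 14 min, room temperature). Chromatin was sonicated to ~500 bp and immunoprecipitated with 4 μg antibody and Protein A magnetic beads. qPCR was run in triplicate with 7 MYT1 primer sets (−1680 to 866 around TSS). Fold-enrichment = IgG-subtracted %Input ÷ that of reference gene PCLB4. Data are mean ± SD of three biological replicates.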

PHF1 Tudor Y47A, sequence (O43189 14-87 Y47A): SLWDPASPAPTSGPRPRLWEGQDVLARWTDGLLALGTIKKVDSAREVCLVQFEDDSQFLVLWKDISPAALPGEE
PHF1 Tudor W41A, sequence (O43189 14-87 W41A): as the sequence (O43189 14-87 Y47A) above, with W28A, A34Y counted along it

## C[C@H](N)C(=O)N[C@@H](CCCNC(=N)N)C(=O)N[C@H](C(=O)N[C@@H](CCCC[N+](C)(C)C)C(=O)N[C@@H](CCC(N)=O)C(=O)N[C@H](C(=O)N[C@@H](C)C(=O)N[C@@H](CCCNC(=N)N)C(=O)N[C@@H](CCCCN)C(=O)N[C@@H](CO)C(=O)N[C@H](C(=O)NCC(=O)O)[C@@H](C)O)[C@@H](C)O)[C@@H](C)O [H3K4me3]
PHF1 Tudor (WT); relative to H3K36me3, ITC or NMR (Fig. 3a)
  times weaker binding than H3K36me3 (trimethylated at other lysine residues): ~8 times
PHF1 Tudor (WT)
  NMR chemical shift / resonance perturbations in PHF1 Tudor: slightly different patterns of chemical shift changes

## CC(C)[C@H](NC(=O)CNC(=O)CNC(=O)[C@@H](NC(=O)[C@H](C)N)[C@@H](C)O)C(=O)N[C@@H](CCCC[N+](C)(C)C)C(=O)N[C@@H](CCCCN)C(=O)N1CCC[C@H]1C(=O)N[C@@H](Cc1c[nH]cn1)C(=O)N[C@@H](CCCNC(=N)N)C(=O)O [H3K36me3] (H-ATGGV[Lys(Me3)]KPHR-OH; N-terminus and C-terminus assumed)
PHF1 Tudor (WT)
  NMR chemical shift / resonance perturbations in PHF1 Tudor: large chemical shift perturbations
PHF1 Tudor W41A
  effect of W41A substitution on binding to H3K36me3: disrupted binding
PHF1 Tudor Y47A
  effect of Y47A substitution on binding to H3K36me3: disrupted binding
GST-fusion PHF1 Tudor
  association of PHF1 Tudor in pull-down: associated most strongly

## O=C(c1cc(Cc2n[nH]c(=O)c3ccccc23)ccc1F)N1CCN(C(=O)C2CC2)CC1 [AZD2281]
XRCC1
  accumulation of XRCC1 at single stranded breaks: loss of accumulation
[1]
  poly (ADP-ribose) PAR polymer: decrease in poly (ADP-ribose) PAR polymer

B1: Flag-PHF1: Flag-tagged PHF1 stably expressed in mouse ES cells (protein, UniProt Q9Z1B8 1-559, looked up)
PHD finger protein 1: MAQLPRLSRLGAPSLWDPASPAPTSGPRPRLWEGQDVLARWTDGLLYLGTIKKVDSAREVCLVQFEDDSQFLVLWKDISPAALPGEELLCCVCRSETVVPGNRLVSCEKCRHAYHQDCHVPRAPAPGEGEGASWVCRQCVFAIATKRGGALKKGPYARAMLGMKLSLPYGLKGLDWDAGHLSNRQQSYCYCGGPGEWNLKMLQCRSCLQWFHEACTQCLSKPLLYGDRFYEFECCVCRGGPEKVRRLQLRWVDVAHLVLYHLSVCCKKKYFDFDREILPFTSENWDSLLLGELSDTPKGERSSQLLSALNSHKDRFISGREIKKRKCLFGLHARTPPPVELLTGDGAPTSFPSGQGPGGGVSRPLGKRWRSEPEPLRRRQKGKVEELGPPTAAHSRHGSREQRALQASVSPPPPSPNQSYEGSSGYNFRPTDARCLPSSPIRMFASFHPSASTAGTSGDSEPPDRSPLGLHIGFPTDTPKSSPHSVTASSSSVPALTPGFSRHSPPSPLCRSLSPGTGGGVRGGVSYLSRGDPVRVLARRVRPDGSVQYLVEWGGGGIF
modifications: Flag tag
[2]
  H3K27me3 level at HoxA4 and HoxA11: comparable H3K27me3 level
  H3K27me3 signal at Oct4 and Nanog: reproducible decrease of the H3K27me3 signal

B2: wild type PHF1: full length hPHF1 expressed in HEK293T (HA-tag) or K562 cells (Flag) (protein, UniProt O43189 1-567, looked up)
chain: MAQPPRLSRSGASSLWDPASPAPTSGPRPRLWEGQDVLARWTDGLLYLGTIKKVDSAREVCLVQFEDDSQFLVLWKDISPAALPGEELLCCVCRSETVVPGNRLVSCEKCRHAYHQDCHVPRAPAPGEGEGTSWVCRQCVFAIATKRGGALKKGPYARAMLGMKLSLPYGLKGLDWDAGHLSNRQQSYCYCGGPGEWNLKMLQCRSCLQWFHEACTQCLSKPLLYGDRFYEFECCVCRGGPEKVRRLQLRWVDVAHLVLYHLSVCCKKKYFDFDREILPFTSENWDSLLLGELSDTPKGERSSRLLSALNSHKDRFISGREIKKRKCLFGLHARMPPPVEPPTGDGALTSFPSGQGPGGGVSRPLGKRRRPEPEPLRRRQKGKVEELGPPSAVRNQPEPQEQRERAHLQRALQASVSPPSPSPNQSYQGSSGYNFRPTDARCLPSSPIRMFASFHPSASTAGTSGDSGPPDRSPLELHIGFPTDIPKSAPHSMTASSSSVSSPSPGLPRRSAPPSPLCRSLSPGTGGGVRGGVGYLSRGDPVRVLARRVRPDGSVQYLVEWGGGGIF
modifications: full-length HA or Flag tag
HEK293T cells
  global level of H3K27me3: decrease in the global level of H3K27me3
[3]
  H3K27me3 levels at MYT1: substantially reduced

B3: W41A: PHF1 mutant impaired in H3K36me3 binding; HA-tagged, GFP-fusion or in Flag-PHF1-PRC2 complex according to the test (protein, UniProt O43189 1-567, looked up, variant W41A)
PHD finger protein 1: B2 chain with W41A
modifications: HA, GFP or Flag tag
HEK293T cells
  global level of H3K27me3: no effect on the H3K27me3 level

B4: Y47A: PHF1 mutant impaired in H3K36me3 binding; HA-tagged, GFP-fusion or in Flag-PHF1-PRC2 complex according to the test (protein, UniProt O43189 1-567, looked up, variant Y47A)
PHD finger protein 1: B2 chain with Y47A
modifications: HA, GFP or Flag tag
HEK293T cells
  global level of H3K27me3: no effect on the H3K27me3 level
